Source: ChEMBL document CHEMBL4325900, “Antibacterial activity evaluation of synthetic novel pleuromutilin derivatives in vitro and in experimental infection mice” (2019)
Converted amounts (≈) assume the structure as drawn.

Experiments:
[1] = tested on: Enterococcus faecalis; assay: Antibacterial activity against Enterococcus faecalis after 24 hrs by NCCLS method; assay type: functional
Outline: (§1)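 Broth microdilution in Mueller-Hinton broth. Stocks at 1280 µg/mL in aqueous 10-20% DMSO were diluted to 128 µg/mL, then serially 2-fold diluted giving final concentrations of 64 down to 0.125 µg/mL. Overnight MHB cultures were diluted to 10^6~10^7 CFU/mL, and 100 µL was added per well. Plates ran 24 h at 37°C. MIC was read from OD against an MHB blank, in triplicate.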

[2] = tested on: Staphylococcus aureus; assay: Antibacterial activity against methicillin-sensitive Staphylococcus aureus after 24 hrs by NCCLS method; assay type: functional; outline: as §1
[3] = tested on: Pasteurella multocida; assay: Antibacterial activity against Pasteurella multocida after 24 hrs by NCCLS method; assay type: functional; outline: as §1
[4] = tested on: Enterococcus faecium; assay: Antibacterial activity against Enterococcus faecium after 24 hrs by NCCLS method; assay type: functional; outline: as §1
[5] = tested on: Staphylococcus aureus; assay: Antibacterial activity against methicillin-resistant Staphylococcus aureus infected in Kunming mouse assessed as mouse survival at 40 mg/kg, ig qd treated for 3 consecutive days and measured at day 5 relative to control; assay type: functional; conditions: po, 120 h
Outline: (§2)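 Female Kunming mice, 22±2 g, made neutropenic with cyclophosphamide i.p., 150 mg/kg 4 days and 100 mg/kg 1 day before infection. Infected i.p. with 0.5 mL suspension of clinical MRSA isolate. Intragastric dosing at 20 or 40 mg/kg/d, starting 1 h post-infection, once daily for 3 consecutive days. Survival monitored.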

[6] = tested on: Escherichia coli; assay: Antibacterial activity against Escherichia coli ATCC 11775 after 24 hrs by NCCLS method; assay type: functional; conditions: DSM 30083 = JCM 1649 = ATCC 11775, 24 h; outline: as §1
[7] = tested on: Staphylococcus aureus; assay: Bactericidal activity against exponential phase of methicillin-resistant Staphylococcus aureus after 1 to 4 hrs by time kill kinetics assay; assay type: functional, organism-based
Outline: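 Exponential-phase S. aureus (4 h at 37°C, 120 rpm) diluted to ~2×10^7 CFU/mL in MHB and mixed 1:1 with MHB containing twice the desired compound concentration. Shaken at 37°C, 120 rpm. Samples at 1, 2, 3 and 4 h washed with PBS, diluted, spot-plated on MH agar, counted after ~18 h at 37°C as log10 CFU/mL. Triplicate, mean±s.d.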

[8] = tested on: Staphylococcus epidermidis; assay: Antibacterial activity against methicillin-sensitive Staphylococcus epidermidis after 24 hrs by NCCLS method; assay type: functional
Outline: (§3)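 Broth microdilution in Mueller-Hinton broth. Stocks at 1280 µg/mL in aqueous 10-20% DMSO, diluted to 128 µg/mL, then 2-fold serially to final 64 down to 0.125 µg/mL. Overnight MHB cultures diluted to 10^6~10^7 CFU/mL and added 1:1 to compound. Incubated 24 h at 37°C. MIC read from OD against MHB blank. Three parallels per concentration.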

[9] = tested on: Staphylococcus epidermidis; assay: Antibacterial activity against methicillin-resistant Staphylococcus epidermidis after 24 hrs by NCCLS method; assay type: functional; outline: as §3
[10] = tested on: Staphylococcus aureus; assay: Antibacterial activity against methicillin-resistant Staphylococcus aureus after 24 hrs by NCCLS method; assay type: functional; outline: as §3
[11] = tested on: Staphylococcus aureus; assay: Antibacterial activity against methicillin-resistant Staphylococcus aureus infected in Kunming mouse assessed as mouse survival at 40 mg/kg, ig qd treated for 3 consecutive days and measured at day 6 relative to control; assay type: functional; conditions: po, 144 h; outline: as §2
[12] = tested on: Staphylococcus aureus; assay: Antibacterial activity against methicillin-resistant Staphylococcus aureus infected in Kunming mouse assessed as mouse survival at 40 mg/kg, ig qd treated for 3 consecutive days and measured during compound treatment relative to control; assay type: functional; conditions: po; outline: as §2
[13] = tested on: Staphylococcus aureus; assay: Antibacterial activity against methicillin-resistant Staphylococcus aureus infected in Kunming mouse assessed as mouse survival at 20 mg/kg, ig qd treated for 3 consecutive days and measured up to 10 days relative to control; assay type: functional; conditions: po, 240 h; outline: as §2
[14] = tested on: Staphylococcus aureus; assay: Antibacterial activity against methicillin-resistant Staphylococcus aureus clinical isolates infected in ip dosed mouse assessed as reduction in bacterial infection administered 1 hr after infection and measured after 7 days; assay type: functional
Outline: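 Kunming mice, half male and half female, 19-23 g, 10 per group. Infected i.p. with 0.5 mL clinical MRSA isolate suspension (~10^7 CFU/mL). Single i.p. dose 1 h post-infection, five dose levels between 7.0 and 50.0 mg/kg depending on compound. Vehicle was DMSO:Tween-80:water 1:1:8, or water for valnemulin. ED50 by Probit analysis from survival after 7 days; 95% confidence ranges.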

Structure (SMILES): C=C[C@]1(C)C[C@@H](OC(=O)CSC(C)(C)CNC(=O)[C@H](N)C(C)C)[C@]2(C)[C@H](C)CC[C@]3(CCC(=O)[C@H]32)[C@@H](C)[C@@H]1O.Cl [VALNEMULIN HYDROCHLORIDE]
- MIC [1]: > 64 µg/mL
- MIC [2]: 0.25 µg/mL
- MIC [3]: 16 µg/mL
- MIC [4]: 0.125 µg/mL
- survival at 40 mg/kg [5]: 70%
- MIC [6]: 32 µg/mL
- Activity [7]: Dose-dependent effect
- MIC [8]: 0.125 µg/mL
- MIC [9]: 0.25 µg/mL
- MIC [10]: 0.25 µg/mL
- survival at 40 mg/kg [11]: 80%
- survival at 40 mg/kg [12]: > 90%
- survival at 20 mg/kg [13]: 30%
- ED50 [14]: 13.5 mg/kg

Structure (SMILES): C=C[C@]1(C)C[C@@H](OC(=O)CSc2nc(NC(=O)CN3CCN(C)CC3)c3cc[nH]c3n2)[C@]2(C)[C@H](C)CC[C@]3(CCC(=O)[C@H]32)[C@@H](C)[C@@H]1O
- MIC [1]: 64 µg/mL (≈ 96 µM)
- MIC [2]: 0.125 µg/mL (≈ 0.187 µM)
- MIC [3]: 32 µg/mL (≈ 48 µM)
- MIC [4]: 0.5 µg/mL (≈ 0.75 µM)
- MIC [6]: > 64 µg/mL
- MIC [8]: 0.25 µg/mL (≈ 0.375 µM)
- MIC [9]: 0.5 µg/mL (≈ 0.75 µM)
- MIC [10]: 1 µg/mL (≈ 1.5 µM)

Structure (SMILES): C=C[C@]1(C)C[C@@H](OC(=O)CSc2nc(NC(=O)CN3CCCCC3)c3cc[nH]c3n2)[C@]2(C)[C@H](C)CC[C@]3(CCC(=O)[C@H]32)[C@@H](C)[C@@H]1O
- MIC [1]: 32 µg/mL (≈ 49.1 µM)
- MIC [2]: 0.0625 µg/mL (≈ 0.0959 µM)
- MIC [3]: 32 µg/mL (≈ 49.1 µM)
- MIC [4]: 0.125 µg/mL (≈ 0.192 µM)
- MIC [6]: 64 µg/mL (≈ 98.2 µM)
- MIC [8]: 0.0625 µg/mL (≈ 0.0959 µM)
- MIC [9]: 0.125 µg/mL (≈ 0.192 µM)
- MIC [10]: 0.125 µg/mL (≈ 0.192 µM)
- ED50 [14]: 19.7 mg/kg

Structure (SMILES): C=C[C@]1(C)C[C@@H](OC(=O)CSc2nc(N)c3cc[nH]c3n2)[C@]2(C)[C@H](C)CC[C@]3(CCC(=O)[C@H]32)[C@@H](C)[C@@H]1O
- MIC [1]: 64 µg/mL (≈ 122 µM)
- MIC [2]: 1 µg/mL (≈ 1.9 µM)
- MIC [3]: 64 µg/mL (≈ 122 µM)
- MIC [4]: 1 µg/mL (≈ 1.9 µM)
- MIC [6]: > 64 µg/mL
- MIC [8]: 1 µg/mL (≈ 1.9 µM)
- MIC [9]: 2 µg/mL (≈ 3.8 µM)
- MIC [10]: 1 µg/mL (≈ 1.9 µM)

Structure (SMILES): C=C[C@]1(C)C[C@@H](OC(=O)CSc2nc(NC(=O)CN3CCN(c4ccccc4)CC3)c3cc[nH]c3n2)[C@]2(C)[C@H](C)CC[C@]3(CCC(=O)[C@H]32)[C@@H](C)[C@@H]1O
- MIC [1]: 64 µg/mL (≈ 87.8 µM)
- MIC [2]: 1 µg/mL (≈ 1.37 µM)
- MIC [3]: 64 µg/mL (≈ 87.8 µM)
- MIC [4]: 1 µg/mL (≈ 1.37 µM)
- MIC [6]: > 64 µg/mL
- MIC [8]: 0.5 µg/mL (≈ 0.686 µM)
- MIC [9]: 1 µg/mL (≈ 1.37 µM)
- MIC [10]: 1 µg/mL (≈ 1.37 µM)

Structure (SMILES): C=C[C@]1(C)C[C@@H](OC(=O)CSc2nc(NC(=O)CN3CCC(CO)CC3)c3cc[nH]c3n2)[C@]2(C)[C@H](C)CC[C@]3(CCC(=O)[C@H]32)[C@@H](C)[C@@H]1O
- MIC [1]: 64 µg/mL (≈ 93.9 µM)
- MIC [2]: 0.25 µg/mL (≈ 0.367 µM)
- MIC [3]: 64 µg/mL (≈ 93.9 µM)
- MIC [4]: 0.25 µg/mL (≈ 0.367 µM)
- MIC [6]: > 64 µg/mL
- MIC [8]: 0.125 µg/mL (≈ 0.183 µM)
- MIC [9]: 0.125 µg/mL (≈ 0.183 µM)
- MIC [10]: 0.25 µg/mL (≈ 0.367 µM)

Structure (SMILES): C=C[C@]1(C)C[C@@H](OC(=O)CSc2nc(NC(=O)CN3CCC(N4CCCCC4)CC3)c3cc[nH]c3n2)[C@]2(C)[C@H](C)CC[C@]3(CCC(=O)[C@H]32)[C@@H](C)[C@@H]1O
- MIC [1]: 64 µg/mL (≈ 87.1 µM)
- MIC [2]: 0.5 µg/mL (≈ 0.68 µM)
- MIC [3]: 64 µg/mL (≈ 87.1 µM)
- MIC [4]: 0.0625 µg/mL (≈ 0.085 µM)
- MIC [6]: 64 µg/mL (≈ 87.1 µM)
- MIC [8]: 0.25 µg/mL (≈ 0.34 µM)
- MIC [9]: 0.5 µg/mL (≈ 0.68 µM)
- MIC [10]: 0.5 µg/mL (≈ 0.68 µM)

Structure (SMILES): C=C[C@]1(C)C[C@@H](OC(=O)CSc2nc(NC(=O)CN3CCNCC3)c3cc[nH]c3n2)[C@]2(C)[C@H](C)CC[C@]3(CCC(=O)[C@H]32)[C@@H](C)[C@@H]1O
- MIC [1]: 64 µg/mL (≈ 98 µM)
- MIC [2]: 2 µg/mL (≈ 3.06 µM)
- MIC [3]: 32 µg/mL (≈ 49 µM)
- MIC [4]: 1 µg/mL (≈ 1.53 µM)
- MIC [6]: > 64 µg/mL
- MIC [8]: 1 µg/mL (≈ 1.53 µM)
- MIC [9]: 1 µg/mL (≈ 1.53 µM)
- MIC [10]: 4 µg/mL (≈ 6.13 µM)
